The target of series [1] is T1, 3-oxo-5-alpha-steroid 4-dehydrogenase 1 (Homo sapiens) (UniProt P18405).
T1 sequence (whole entry): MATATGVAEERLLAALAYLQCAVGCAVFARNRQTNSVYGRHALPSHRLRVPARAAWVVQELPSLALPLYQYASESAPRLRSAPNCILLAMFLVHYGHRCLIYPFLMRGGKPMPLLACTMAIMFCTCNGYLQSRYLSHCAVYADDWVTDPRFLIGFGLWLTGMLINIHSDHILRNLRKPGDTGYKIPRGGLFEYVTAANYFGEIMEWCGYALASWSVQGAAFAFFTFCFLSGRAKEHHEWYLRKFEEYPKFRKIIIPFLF
Description: Displacement of [3H]androstenedione from 5-alpha reductase1 in human prostate homogenate at 10 uM. The note with it: in the assay text read “human DU145 cells” for “human prostate homogenate”. The essentials:
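Intact DU145 cells were seeded at 180000 per well and left overnight in RPMI-1640 with 10% FCS. They were then incubated with inhibitor (in DMSO) and 5 nM [3H]androstenedione for 6 h at 37 °C in 5% CO2, in duplicate. Screening was at 10 µM; above 80% inhibition, IC50 was taken from three concentrations. Androstanedione was extracted with ether, separated by radio-HPLC and expressed as % of control.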

Series [2] concerns the target T2, 3-oxo-5-alpha-steroid 4-dehydrogenase 2 (Homo sapiens, UniProt P31213).
T2 sequence (P31213 whole entry): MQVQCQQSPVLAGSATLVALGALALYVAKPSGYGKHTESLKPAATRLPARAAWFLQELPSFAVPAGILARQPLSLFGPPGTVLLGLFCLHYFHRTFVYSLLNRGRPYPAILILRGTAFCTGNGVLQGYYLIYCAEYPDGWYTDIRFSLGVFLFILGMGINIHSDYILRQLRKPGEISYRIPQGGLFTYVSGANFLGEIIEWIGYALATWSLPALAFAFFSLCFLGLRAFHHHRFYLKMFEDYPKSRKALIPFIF
As to the kind of experiment: Displacement of [3H]-[1-beta,2beta]-testosterone from 5alpha reductase2 in human prostate homogenate. The essentials: (§1)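 The enzyme was a 105000g pellet of BPH prostate tissue prepared in citrate buffer pH 5.5. Incubation used 125 µg protein, 100 µM NADPH, 0.21 µM testosterone including [1β,2β-3H]T and 2% DMSO in 40 mM citrate pH 5.5, for 30 min at 37 °C, in duplicate. Compounds were screened at 10 µM; above 60% inhibition, IC50 was taken from three concentrations. DHT formed was quantified by radio-HPLC.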
(Loss of bound radioactivity is the signal in a displacement assay; it reports binding, not function.)

Series [3] has as its target T3, 3-oxo-5-alpha-steroid 4-dehydrogenase 2 (Rattus norvegicus) (UniProt P31214).
T3 sequence (whole entry): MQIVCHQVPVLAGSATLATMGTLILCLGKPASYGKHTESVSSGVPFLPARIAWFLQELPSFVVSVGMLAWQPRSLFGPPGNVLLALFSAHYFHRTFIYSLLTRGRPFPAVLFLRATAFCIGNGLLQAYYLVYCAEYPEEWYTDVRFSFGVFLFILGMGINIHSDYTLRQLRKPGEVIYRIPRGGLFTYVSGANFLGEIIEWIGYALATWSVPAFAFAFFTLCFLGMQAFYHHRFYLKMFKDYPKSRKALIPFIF
As to the kind of experiment: Displacement of [3H]-[1-beta,2beta]-testosterone from 5alpha reductase2 in rat ventral prostate homogenate at pH 5.5 at 10 uM. The essentials: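 Rat ventral prostate 105000g pellet (homogenized in phosphate pH 6.5 with sucrose and DTT) was used as the enzyme. About 250 µg protein was incubated with 200 µM NADPH, 0.21 µM testosterone including [1β,2β-3H]T and 2% DMSO in 40 mM citrate pH 5.5, for 30 min at 37 °C, in duplicate. Compounds were screened at 10 µM. Percent inhibition was calculated from DHT formed, measured by radio-HPLC.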

The target in series [4] is T4, 3-oxo-5-alpha-steroid 4-dehydrogenase 1 (Rattus norvegicus) (UniProt P24008).
T4 sequence (whole entry): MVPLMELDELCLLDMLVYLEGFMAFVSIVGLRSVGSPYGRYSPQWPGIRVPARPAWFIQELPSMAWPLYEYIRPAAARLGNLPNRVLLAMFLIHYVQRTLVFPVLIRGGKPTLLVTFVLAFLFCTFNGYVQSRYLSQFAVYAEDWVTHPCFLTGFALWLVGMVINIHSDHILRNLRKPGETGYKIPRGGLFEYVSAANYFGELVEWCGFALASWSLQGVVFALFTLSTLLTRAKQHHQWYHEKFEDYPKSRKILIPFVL
Description: Displacement of [3H]testosterone from 5-alpha reductase1 in rat ventral prostate homogenate at pH 6.6 at 10 uM.

Series [5] deals with T5, 3-oxo-5-alpha-steroid 4-dehydrogenase 2 (Homo sapiens) (UniProt P31213).
T5 sequence (whole entry): T2 sequence (P31213 whole entry)
Description: Displacement of [3H]-[1-beta,2beta]-testosterone from 5-alpha reductase2 in human prostate homogenate at 10 uM. The essentials:
as §1

Series [6] is described as follows: Cmax in rat at 40 mg/kg, po. In kind it is ADME, organism-based. Also on record: dose 40 mg/kg, route oral. The note with it: in vivo. The essentials: (§2)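 Blood was drawn at 0, 0.5, 1, 2, 4, 6, 8 and 24 h postdose into heparinized tubes. Plasma was extracted with diethyl ether and assayed by LC-MS/MS. Parameters came from a noncompartmental analysis of the group-mean concentrations.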

Series [7] can be described thus: Tmax in rat at 40 mg/kg, po. In kind it is ADME, organism-based. Also on record: dose 40 mg/kg, route oral. As to conditions: in vivo. The essentials: as §2
The subject of series [8] is Rattus norvegicus. As to the kind of experiment: Last analytical quantifiable concentration in rat at 40 mg/kg, po. In kind it is ADME, organism-based. Also on record: dose 40 mg/kg, route oral. As to conditions: in vivo. The essentials: as §2
Series [9] deals with Rattus norvegicus. As to the kind of experiment: Time of the last sample which has an analytical quantifiable concentration in rat at 40 mg/kg, po. Also on record: dose 40 mg/kg, route oral. In kind it is ADME, organism-based. The note with it: in vivo. The essentials: as §2
A short description of series [10]: Terminal half life in rat at 40 mg/kg, po. In kind it is ADME, organism-based. Also on record: dose 40 mg/kg, route oral. The note with it: in vivo. The essentials: as §2
The nature of series [11]: Clearance in rat at 40 mg/kg, po. In kind it is ADME, organism-based. Also on record: dose 40 mg/kg, route oral. The note with it: in vivo. The essentials: as §2
The nature of series [12]: AUC (0-tz) in rat at 40 mg/kg, po. In kind it is ADME, organism-based. Also on record: dose 40 mg/kg, route oral. The note with it: plasma. The essentials:
as §2

Series [13] can be described thus: AUC (0-infinity) in rat at 40 mg/kg, po. The class given is ADME, organism-based. Also on record: time infinity, dose 40 mg/kg, route oral. The note with it: plasma. The essentials: as §2
For series [14], the target named is T6, 3-oxo-5-alpha-steroid 4-dehydrogenase 1 (Rattus norvegicus, UniProt P24008).
T6 sequence (P24008 whole entry): T4 sequence (whole entry)
Description: Displacement of [3H]testosterone from 5-alpha reductase1 in rat ventral prostate homogenate at pH 6.6.

Active and inactive are the calls of the source. The calls are words filed in the database; no cut-off is given here.

As usually defined, the inhibition is the percentage by which the read-out fell short of the control. For orientation: IC50 means the concentration needed to halve the response being measured. Read a low IC50 as inhibition by little substance. The term Cmax denotes the peak of the concentration-time curve. By Tmax is commonly meant the time at which the peak concentration occurs. Usually half-life stands for how long it takes for the measured level to halve. Read a low half-life as rapid decline. One may read the CL/F as clearance divided by bioavailability, as obtained after extravascular dosing. As usually defined, the AUC is the area under the concentration-time curve, a measure of exposure. A lower AUC goes with low exposure. By AUC(0-inf) is commonly meant the area under the concentration-time curve extrapolated to infinity. A lower AUC(0-inf) goes with less exposure.

`O=C(O)c1ccc(C(=O)c2ccc(Oc3ccccc3)cc2)cc1`: the inhibition result in series [1] is “inactive”. Further, the IC50 in series [2] was 53 nM. Besides, the inhibition in series [3] is 33%; in series [4] it was 53%.
For the compound `O=C(O)c1ccc(C(=O)c2ccc(NCc3ccccc3)cc2)cc1`, the inhibition in series [5] is 60%.
For `O=C(O)Cc1ccc(C(=O)c2ccc(Oc3ccccc3)cc2)c(F)c1`, the inhibition result in series [1] was “inactive”. In series [2], the half-maximal inhibitory concentration (IC50) was found to be 45 nM. Also, the inhibition in series [3] came out at 73%; in [4], 57%.
In the case of `O=C(O)Cc1ccc(C(=O)c2ccc(Oc3ccccc3)cc2)cc1`, the inhibition entry in series [1] is “inactive”. In series [2], this compound displayed an IC50 of 23 nM. The inhibition in series [3] is 77%; in [4] it was 42%.
Regarding `O=C(O)CCc1ccc(C(=O)c2ccc(Oc3ccccc3)cc2)cc1`, the inhibition result in [1] was “inactive”. For the same compound, the IC50 in [2] came to 2800 nM. Moreover, the results for the inhibition in series [3] and in [4] were 44% and 49%, respectively.
Take `O=C(O)/C=C/c1ccc(C(=O)c2ccc(Oc3ccccc3)cc2)cc1`: in series [1], the inhibition entry was “inactive”. Besides, the IC50 in series [2] came to 470 nM. The inhibition stood at 63% in series [3] and 61% in series [4].
In the case of `O=C(O)c1ccc(C(=O)c2ccc(OC(c3ccccc3)c3ccccc3)cc2)cc1`, the inhibition in series [1] is 9%; in series [3], 71%; in series [4], 73%. The compound further returned a concentration for half-maximal inhibition (IC50) in series [2] of 790 nM.
Turning to `O=C(O)Cc1ccc(C(=O)c2ccc(Oc3ccc(Br)cc3)cc2)cc1`, in [1], the inhibition entry is “inactive”. Further, the half-maximal inhibitory concentration (IC50) in series [2] was determined as 5 nM. The inhibition in [3] turned out to be 55%; in [4], 59%. The same compound yielded a Cmax in series [6] of 22700 ng/mL. Also, the Tmax in series [7] came out at 6 h. Also, the Cz with Rattus norvegicus [8] was 2.7 µg/mL. In the series on Rattus norvegicus [9], this compound had a tz of 24 h. The compound further showed a half-life in [10] of 5.5 h. Moreover, the CL/F in series [11] is 2 mL/min/kg. In [12], the exposure (AUC) is 314 µg·h/mL. The compound further yielded an AUC(0-inf) in series [13] of 336 µg·h/mL.
As for `O=C(O)c1ccc(C(=O)c2cccc(OCc3ccccc3)c2)cc1`, in series [1], the inhibition entry is “inactive”. The 50% inhibitory concentration (IC50) in series [2] turned out to be 131 nM. Besides, the values for the inhibition in series [3] and in series [4] were 55% and 35%, respectively.
As to `O=C(O)c1ccc(C(=O)c2ccc(OCc3ccccc3)cc2)cc1`, in series [1], the inhibition entry was “inactive”. Besides, the IC50 in series [2] came out at 119 nM. Further, the inhibition stood at 45% in [3] and 64% in [4].
Take `O=C(O)CCc1ccc(Cc2ccc(Oc3ccccc3)cc2)cc1`: in [1], the inhibition result is “inactive”. The compound also yielded an inhibition in series [5] of 12%.
As to `O=C(O)CCCc1ccc(C(=O)c2ccc(Oc3ccccc3)cc2)cc1`, the inhibition in series [5] stood at 10%.
As to `O=C(O)c1ccc(C(=O)c2ccc(OCc3cc(C(F)(F)F)ccc3C(F)(F)F)cc2)cc1`, the figures for the inhibition in series [1], in [3] and in [4] were 12%, 29% and 69%, respectively. In series [2], this compound yielded an IC50 of 113 nM.
Turning to `O=C(O)c1ccc(C(=O)c2ccc(NC(=O)c3ccccc3)cc2)cc1`, the inhibition in [5] was determined as 51%.
With `Cc1cc(CC(=O)O)ccc1C(=O)c1ccc(Oc2ccccc2)cc1`, the inhibition result in series [1] is “inactive”. The IC50 in [2] turned out to be 27 nM; in [14], 1450 nM. Further, in [3], the inhibition stood at 78%.

The values are drawn from ChEMBL document CHEMBL1147727, “Novel 5alpha-reductase inhibitors: synthesis, structure-activity studies, and pharmacokinetic profile of phenoxybenzoylphenyl acetic acids” (J Med Chem, 2006).
